Source: ChEMBL document CHEMBL1145965, “4-Substituted 4-hydroxycyclohexa-2,5-dien-1-ones with selective activities against colon and renal cancer cell lines” (J Med Chem, 2003)

Key:
786-0 = assay: Concentration of compound that cause 50% cytotoxicity of 786-0 renal cancer cell line; type: functional; details: Homo sapiens, read-out: Log LC50 (the source's name) (converted)
Method in brief: (§1)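 NCI 60-cell-line panel screen. Each line was seeded in 96-well plates at a density set by its growth characteristics and incubated drug-free for 24 h. Test agents were then added at five 10-fold dilutions, with a top concentration of 100 μM.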

A549 [1] = assay: Inhibitory activity against A549 lung adenocarcinoma cell line; type: functional, cell-based; details: Homo sapiens
Method in brief: (§2)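 Cells grown in RPMI 1640 with 2 mM L-glutamine and 10% fetal calf serum, 37 °C, 5% CO2. Seeded at 5 × 10³ per well, 24 h adherence, then drug 0.1 nM–100 μM final (n = 8; DMSO stocks, dilutions in medium) for 72 h.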

A498 = assay: Concentration of compound that cause 50% cytotoxicity of A498 renal cancer cell line; type: functional; details: Homo sapiens, read-out: Log LC50 (the source's name) (converted); method in brief: as §1
[2] = system: Panel NCI-60 (60 carcinoma cell lines); assay: In vitro mean growth inhibitory activity against 60-cell panel; type: functional; details: Homo sapiens
[3] = system: Panel NCI-60 (60 carcinoma cell lines); assay: In vitro mean growth lethal concentration in colon subpanel against 60-cell panel; type: functional; details: Homo sapiens, read-out: Mean LC50
[4] = system: Panel NCI-60 (60 carcinoma cell lines); assay: In vitro mean growth lethal concentration in renal subpanel against 60-cell panel; type: functional; details: Homo sapiens, read-out: Mean LC50
ACHN [5] = assay: Concentration of compound that cause 50% cytotoxicity of ACHN renal cancer cell line; type: functional; details: Homo sapiens, read-out: Log LC50 (the source's name) (converted); method in brief: as §1
A549 [6] = assay: Concentration of compound that cause 50% cytotoxicity of A549/ATCC non small cell lung cancer cell line; type: functional; details: Homo sapiens, read-out: Log LC50 (the source's name) (converted); method in brief: as §1
ACHN [7] = assay: In vitro lethal concentration against most sensitive ACHN cell line; type: functional; details: Homo sapiens, read-out: LC50 (the source's name)
BT-549 = assay: Concentration of compound that cause 50% cytotoxicity of BT-549 breast cancer cell line; type: functional; details: Homo sapiens, read-out: Log LC50 (the source's name) (converted); method in brief: as §1
CCRF-CEM = assay: Concentration of compound that cause 50% cytotoxicity of CCRF-CEM leukemia cell line; type: functional; details: Homo sapiens, read-out: Log LC50 (the source's name) (converted); method in brief: as §1
CAKI-1 = assay: Concentration of compound that cause 50% cytotoxicity of CAKI-1 renal cancer cell line; type: functional; details: Homo sapiens, read-out: Log LC50 (the source's name) (converted); method in brief: as §1
COLO 205 = assay: Concentration of compound that cause 50% cytotoxicity of COLO 205 colon cancer cell line; type: functional; details: Homo sapiens, read-out: Log LC50 (the source's name) (converted); method in brief: as §1
HCT-116 [8] = assay: In vitro lethal concentration against most sensitive colon HCT116 cell line; type: functional; details: Homo sapiens, read-out: LC50 (the source's name)
SW-620 = assay: In vitro lethal concentration against least sensitive colon SW-620 cell line; type: functional; details: Homo sapiens, read-out: LC50 (the source's name)
DU-145 = assay: Concentration of compound that cause 50% cytotoxicity of DU-145 prostate cancer cell line; type: functional; details: Homo sapiens, read-out: Log LC50 (the source's name) (converted); method in brief: as §1
EKVX = assay: Concentration of compound that cause 50% cytotoxicity of EKVX non small cell lung cancer cell line; type: functional; details: Homo sapiens, read-out: Log LC50 (the source's name) (converted); method in brief: as §1
HCT-116 [9] = assay: Concentration of compound that cause 50% cytotoxicity of HCT116 colon cancer cell line; type: functional; details: Homo sapiens, read-out: Log LC50 (the source's name) (converted); method in brief: as §1
HCT-15 = assay: Concentration of compound that cause 50% cytotoxicity of HCT-15 colon cancer cell line; type: functional; details: Homo sapiens, read-out: Log LC50 (the source's name) (converted); method in brief: as §1
HOP-62 = assay: Concentration of compound that cause 50% cytotoxicity of HOP-62 non small cell lung cancer cell line; type: functional; details: Homo sapiens, read-out: Log LC50 (the source's name) (converted); method in brief: as §1
HCT-116 [10] = assay: Inhibitory activity against HCT116 colon cancer cell line; type: functional, cell-based; details: Homo sapiens; method in brief: as §2
HT-29 [11] = assay: Inhibitory activity against HT-29 colon cancer cell line; type: functional, cell-based; details: Homo sapiens; method in brief: as §2
HT-29 [12] = assay: Concentration of compound that cause 50% cytotoxicity of HT-29 colon cancer cell line; type: functional; details: Homo sapiens, read-out: Log LC50 (the source's name) (converted); method in brief: as §1
HCC 2998 = assay: Concentration of compound that cause 50% cytotoxicity of HCC2998 colon cancer cell line; type: functional; details: Homo sapiens, read-out: Log LC50 (the source's name) (converted); method in brief: as §1
HL-60 = assay: Concentration of compound that cause 50% cytotoxicity of HL-60(TB) leukemia cell line; type: functional; details: Homo sapiens, read-out: Log LC50 (the source's name) (converted); method in brief: as §1
Hs-578T = assay: Concentration of compound that cause 50% cytotoxicity of Hs 578.T breast cancer cell line; type: functional; details: Homo sapiens, read-out: LC50 (the source's name); method in brief: as §1
HOP-92 = assay: Concentration of compound that cause 50% cytotoxicity of HOP-92 non small cell lung cancer cell line; type: functional; details: Homo sapiens, read-out: Log LC50 (the source's name) (converted); method in brief: as §1
K562 = assay: Concentration of compound that cause 50% cytotoxicity of K-562 leukemia cell line; type: functional; details: Homo sapiens, read-out: LC50 (the source's name); method in brief: as §1
KM12 = assay: Concentration of compound that cause 50% cytotoxicity of KM12 colon cancer cell line; type: functional; details: Homo sapiens, read-out: Log LC50 (the source's name) (converted); method in brief: as §1
M14 = assay: Concentration of compound that cause 50% cytotoxicity of M14 melanoma cell line; type: functional; details: Homo sapiens, read-out: Log LC50 (the source's name) (converted); method in brief: as §1
LOX IMVI = assay: Concentration of compound that cause 50% cytotoxicity of LOX IMVI melanoma cell line; type: functional; details: Homo sapiens, read-out: Log LC50 (the source's name) (converted); method in brief: as §1
MDA-MB-435 = assay: Concentration of compound that cause 50% cytotoxicity of MDA-MB-435 breast cancer cell line; type: functional; details: Homo sapiens, read-out: Log LC50 (the source's name) (converted); method in brief: as §1

O=C1C=CC(O)(c2nc3ccccc3s2)C=C1
CC50 (786-0): 1050 nM | IC50 (A549 [1]): 2350 nM | CC50 (A498): 8510 nM | GI50 [2]: 230 nM | CC50 [3]: 1760 nM | CC50 [4]: 1570 nM | CC50 (ACHN [5]): 2750 nM | CC50 (A549 [6]): 43700 nM | CC50 (ACHN [7]): 690 nM | CC50 (BT-549): 4790 nM | CC50 (CCRF-CEM): 2570 nM | CC50 (CAKI-1): 1350 nM | CC50 (COLO 205): 5130 nM | CC50 (HCT-116 [8]): 430 nM | CC50 (SW-620): > 100000 nM | CC50 (DU-145): 3390 nM | CC50 (EKVX): 5750 nM | CC50 (HCT-116 [9]): 468 nM | CC50 (HCT-15): 2450 nM | CC50 (HOP-62): 12600 nM | IC50 (HCT-116 [10]): 40 nM | IC50 (HT-29 [11]): 380 nM | CC50 (HT-29 [12]): 692 nM | CC50 (HCC 2998): 977 nM | CC50 (HL-60): 741 nM | CC50 (Hs-578T): > 4000 nM | CC50 (HOP-92): 3720 nM | CC50 (K562): > 4000 nM | CC50 (KM12): 4370 nM | CC50 (M14): 5250 nM | CC50 (LOX IMVI): 3800 nM | CC50 (MDA-MB-435): 1510 nM
